Data: ChEMBL document CHEMBL4689842, “EUbOPEN Chemogenomics Library wave 1” (2021)

System: HEK-293T
Test: Multiplex assay against HEK293T;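 for Population Tubulin-Different-Phenotype (%): share of the cells with healthy nuclei that show this phenotype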
Type: toxicity, cell-based
Details: human
Outline: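 Live cells carried four stains from seeding: Hoechst33342, BioTracker Green Microtubule Cytoskeleton Dye, MitoTracker Red and Annexin V Alexa Fluor 680. They were imaged on a CQ1 microscope at 37°C and 5% CO2 after compound addition. Using CellPathfinder machine-learning gating, cells were split into Hoechst high-intensity objects or normal cells, normal cells into healthy, pyknosed or fragmented nuclei, and pyknosed cells into mitotic or apoptotic; tubulin, mitochondrial-mass and membrane-permeability phenotypes are per cents of healthy-nucleus cells.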

[1] = 12 h, 1 µM, compound concentration 1 uM, replicate 1
[2] = 12 h, 1 µM, compound concentration 1 uM, replicate 2
[3] = 12 h, 10 µM, compound concentration 10 uM, replicate 1
[4] = 12 h, 10 µM, compound concentration 10 uM, replicate 2
[5] = 24 h, 1 µM, compound concentration 1 uM, replicate 1
[6] = 24 h, 1 µM, compound concentration 1 uM, replicate 2
[7] = 24 h, 10 µM, compound concentration 10 uM, replicate 1
[8] = 24 h, 10 µM, compound concentration 10 uM, replicate 2
[9] = 48 h, 1 µM, compound concentration 1 uM, replicate 1
[10] = 48 h, 1 µM, compound concentration 1 uM, replicate 2
[11] = 48 h, 10 µM, compound concentration 10 uM, replicate 1
[12] = 48 h, 10 µM, compound concentration 10 uM, replicate 2

## Cc1ccc(S(=O)(=O)NC2c3ccccc3Oc3ccccc32)cc1
[1]
  Population Apoptotic (%): 46%
  Population Fragmented Nuclei (%): 11%
  Population Healthy Nuclei (%): 44%
  Population Hoechst High Intensity Objects (%): 11%
  Population Membrane Permeable-Phenotype (%): 2%
  Population Mitochondria Different-Phenotype (%): 64%
  Population Mitotic Cells (%): 53%
  Population Normal (%): 88%
  Population Pyknosed Nuclei (%): 44%
  Population Tubulin-Different-Phenotype (%): 27%
  Total Cell Count: 362
[2]
  Population Apoptotic (%): 21%
  Population Fragmented Nuclei (%): 5%
  Population Healthy Nuclei (%): 49%
  Population Hoechst High Intensity Objects (%): 2%
  Population Membrane Permeable-Phenotype (%): 17%
  Population Mitochondria Different-Phenotype (%): 9%
  Population Mitotic Cells (%): 78%
  Population Normal (%): 97%
  Population Pyknosed Nuclei (%): 45%
  Population Tubulin-Different-Phenotype (%): 22%
  Total Cell Count: 179
[3]
  Population Apoptotic (%): 59%
  Population Fragmented Nuclei (%): 32%
  Population Healthy Nuclei (%): 37%
  Population Hoechst High Intensity Objects (%): 11%
  Population Membrane Permeable-Phenotype (%): 3%
  Population Mitochondria Different-Phenotype (%): 86%
  Population Mitotic Cells (%): 40%
  Population Normal (%): 88%
  Population Pyknosed Nuclei (%): 30%
  Population Tubulin-Different-Phenotype (%): 74%
  Total Cell Count: 398
[4]
  Population Apoptotic (%): 16%
  Population Fragmented Nuclei (%): 33%
  Population Healthy Nuclei (%): 34%
  Population Hoechst High Intensity Objects (%): 5%
  Population Membrane Permeable-Phenotype (%): 12%
  Population Mitochondria Different-Phenotype (%): 33%
  Population Mitotic Cells (%): 83%
  Population Normal (%): 94%
  Population Pyknosed Nuclei (%): 31%
  Population Tubulin-Different-Phenotype (%): 49%
  Total Cell Count: 307
[5]
  Population Apoptotic (%): 41%
  Population Fragmented Nuclei (%): 10%
  Population Healthy Nuclei (%): 47%
  Population Hoechst High Intensity Objects (%): 13%
  Population Membrane Permeable-Phenotype (%): 4%
  Population Mitochondria Different-Phenotype (%): 55%
  Population Mitotic Cells (%): 58%
  Population Normal (%): 86%
  Population Pyknosed Nuclei (%): 41%
  Population Tubulin-Different-Phenotype (%): 41%
  Total Cell Count: 392
[6]
  Population Apoptotic (%): 22%
  Population Fragmented Nuclei (%): 8%
  Population Healthy Nuclei (%): 55%
  Population Hoechst High Intensity Objects (%): 1%
  Population Membrane Permeable-Phenotype (%): 23%
  Population Mitochondria Different-Phenotype (%): 12%
  Population Mitotic Cells (%): 77%
  Population Normal (%): 98%
  Population Pyknosed Nuclei (%): 36%
  Population Tubulin-Different-Phenotype (%): 29%
  Total Cell Count: 239
[7]
  Population Apoptotic (%): 55%
  Population Fragmented Nuclei (%): 13%
  Population Healthy Nuclei (%): 55%
  Population Hoechst High Intensity Objects (%): 10%
  Population Membrane Permeable-Phenotype (%): 7%
  Population Mitochondria Different-Phenotype (%): 68%
  Population Mitotic Cells (%): 45%
  Population Normal (%): 89%
  Population Pyknosed Nuclei (%): 30%
  Population Tubulin-Different-Phenotype (%): 55%
  Total Cell Count: 362
[8]
  Population Apoptotic (%): 17%
  Population Fragmented Nuclei (%): 11%
  Population Healthy Nuclei (%): 52%
  Population Hoechst High Intensity Objects (%): 3%
  Population Membrane Permeable-Phenotype (%): 9%
  Population Mitochondria Different-Phenotype (%): 31%
  Population Mitotic Cells (%): 82%
  Population Normal (%): 96%
  Population Pyknosed Nuclei (%): 36%
  Population Tubulin-Different-Phenotype (%): 47%
  Total Cell Count: 283
[9]
  Population Apoptotic (%): 34%
  Population Fragmented Nuclei (%): 18%
  Population Healthy Nuclei (%): 46%
  Population Hoechst High Intensity Objects (%): 12%
  Population Membrane Permeable-Phenotype (%): 2%
  Population Mitochondria Different-Phenotype (%): 26%
  Population Mitotic Cells (%): 65%
  Population Normal (%): 87%
  Population Pyknosed Nuclei (%): 35%
  Population Tubulin-Different-Phenotype (%): 28%
  Total Cell Count: 465
[10]
  Population Apoptotic (%): 13%
  Population Fragmented Nuclei (%): 8%
  Population Healthy Nuclei (%): 78%
  Population Hoechst High Intensity Objects (%): 3%
  Population Membrane Permeable-Phenotype (%): 11%
  Population Mitochondria Different-Phenotype (%): 3%
  Population Mitotic Cells (%): 86%
  Population Normal (%): 96%
  Population Pyknosed Nuclei (%): 12%
  Total Cell Count: 466
[11]
  Population Apoptotic (%): 36%
  Population Fragmented Nuclei (%): 13%
  Population Healthy Nuclei (%): 66%
  Population Hoechst High Intensity Objects (%): 8%
  Population Membrane Permeable-Phenotype (%): 2%
  Population Mitochondria Different-Phenotype (%): 27%
  Population Mitotic Cells (%): 63%
  Population Normal (%): 91%
  Population Pyknosed Nuclei (%): 20%
  Population Tubulin-Different-Phenotype (%): 38%
  Total Cell Count: 453
[12]
  Population Apoptotic (%): 12%
  Population Fragmented Nuclei (%): 4%
  Population Healthy Nuclei (%): 73%
  Population Hoechst High Intensity Objects (%): 2%
  Population Membrane Permeable-Phenotype (%): 6%
  Population Mitochondria Different-Phenotype (%): 20%
  Population Mitotic Cells (%): 87%
  Population Normal (%): 97%
  Population Pyknosed Nuclei (%): 22%
  Population Tubulin-Different-Phenotype (%): 45%
  Total Cell Count: 374
